A short description of one series: In vitro release profile. The series is classed as physicochemical. The settings on record: non-gelled solution controls, 37 °C, PBS pH 7.4, dialysis bags. Summed up:
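Samples of 200 μL at 4 mg/ml (gels, non-gelled conjugate solutions and parent drug) were dialysed (MWCO 800-1000) against PBS pH 7.4 at 37 °C. The 200 μL release medium was sampled and refreshed at set times. Released conjugate was quantified by C18 HPLC (30 °C; acetonitrile/0.1 % TFA gradient; 1.0 mL/min) at 260 nm.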

The subject of series [1] is IL-1 and TNFα production by FLS cells. Put plainly: Determination of IL-1 and TNF-α in FLS cell supernatants. It counts as cell-based, rat. The following applies: 0.355 mg/ml, 48 h, compared with the untreated control group. Summed up: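 Rat FLS cells, isolated from synovial tissue of adjuvant-arthritic rats, were seeded at 1×10^5/well in MEM with 10 % fetal calf serum (37 °C, 5 % CO2) and grown overnight. They were then exposed to test compound at 0.355 mg/ml for 48 h. Supernatant cytokines were measured by ELISA against untreated cells, in triplicate (n = 3), with one-way ANOVA.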

For another series, the system named is FLS cells. Put plainly: Apoptosis detection in FLS cells. The series is classed as cell-based, rat. The following applies: all at 0.4 mg/ml Ket, 48 h, versus untreated groups. An outline of the steps:
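FLS cells were taken from arthritis-affected rat joints and grown in MEM with 10 % fetal calf serum at 37 °C under 5 % CO2. Cells were seeded at 1 × 10^6 per well, grown overnight, and exposed to the test compound (0.016-0.71 mg/ml) for 48 h. They were then trypsinised, washed, and resuspended at ∼1×10^6 cells/mL in annexin-binding buffer. Alexa Fluor 488 annexin V and PI were added for 15 min at room temperature before immediate flow cytometry.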

The next series concerns the target T1, COX-1 (ovine) (Ovis aries, UniProt P05979).
T1 sequence (P05979 25-600): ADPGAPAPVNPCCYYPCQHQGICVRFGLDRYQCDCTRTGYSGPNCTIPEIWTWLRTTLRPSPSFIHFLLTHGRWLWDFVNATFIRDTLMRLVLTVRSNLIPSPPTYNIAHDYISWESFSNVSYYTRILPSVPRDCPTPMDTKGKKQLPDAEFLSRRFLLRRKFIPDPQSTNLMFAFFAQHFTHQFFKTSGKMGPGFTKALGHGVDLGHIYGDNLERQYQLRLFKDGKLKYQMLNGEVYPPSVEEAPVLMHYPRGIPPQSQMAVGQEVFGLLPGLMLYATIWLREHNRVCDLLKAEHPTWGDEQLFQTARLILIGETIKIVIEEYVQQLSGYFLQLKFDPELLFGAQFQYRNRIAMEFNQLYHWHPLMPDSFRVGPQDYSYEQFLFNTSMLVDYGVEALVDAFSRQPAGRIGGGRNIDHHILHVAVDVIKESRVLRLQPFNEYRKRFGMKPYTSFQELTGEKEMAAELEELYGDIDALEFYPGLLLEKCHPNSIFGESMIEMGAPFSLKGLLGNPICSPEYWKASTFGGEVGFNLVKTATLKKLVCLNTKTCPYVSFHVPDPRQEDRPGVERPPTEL
Nature of the series: COX Fluorescent Inhibitor Screening Assay, COX-1. It counts as biochemical. An outline of the steps: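 The kit's peroxidase read-out was used: PGG2 converts ADHP to resorufin, read at excitation 530-540 nm and emission 585-595 nm. Ovine COX-1 was mixed with inhibitor, heme, fluorometric substrate and assay buffer. Arachidonic acid started the reaction, and plates were read exactly 2 min later at room temperature. No-enzyme blanks and no-inhibitor controls were included, and each compound was run in triplicate.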

Series [2] in a line: In vitro FLS cell toxicity assay. The series is classed as cell-based. The settings on record: Sprague Dawley, rat. Summed up: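 FLS cells from adjuvant-arthritic rat joints, in MEM with 10 % fetal calf serum at 37 °C and 5 % CO2, were seeded at 1.0×10^5/well and grown overnight. Cells were treated with six concentrations for 48 h, then given 20 µl MTT (5 mg/ml) for 4 h. Formazan was dissolved in DMSO and A490 read. Viability is relative to untreated cells, in triplicate; IC50 was read from the curves.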

In brackets after ≈: the same amount, converted by molar mass.

`C[C@H](C(=O)O)c1cccc(C(=O)c2ccccc2)c1` [(S)-Ket, (S)-Ketoprofen]: the “Time of drug release from solution” value in “In vitro release profile” is given as “within a few hours”. In series [1], the “IL-1 production by FLS cells” value is on record as “trace amounts” and the “TNFα production by FLS cells” value is “comparatively lower amount”. Moreover, in the series with FLS cells, the “Extent of apoptosis in FLS cells” value is recorded as “greater degree of cell death than untreated groups”. Moreover, the IC50 against COX-1 (ovine) was 5.1 µM. In series [2], this compound gave an IC50 at 48 h of 159 µg/mL (≈ 625 µM).

(Values after paper PMC5485419 (Theranostics, 2017).)
